Measurements published in article PMC7104935 (Asian Pacific Journal of Tropical Medicine, 2015).
≈ marks a conversion by molar mass, not a printed value. Where “and” joins values, the source holds several entries; their conditions need not be identical. Equal entries are not always repeated. Entries after “also recorded” stand apart in the source; their conditions may differ. Structures can show the parent of a compound that is named as a salt. Where two headings read alike, the source gives them in different places. Marks after values point to notes of the source that are not given here.

Key:
[1] = tested on: BHK-21 cells; experiment: MTT cell viability and proliferation assay, BHK-21 cells; format: cell-based, baby hamster; details: at concentrations tested in PRNT
Summary of the method: (§1)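 BHK-21 monolayers were exposed to test compound for 48 h at 37 °C, 5% CO2, at the concentrations used in neutralization tests. MTT was added for 4 h, then 100 g/L SDS in 0.01 mol/L HCl overnight in the dark at room temperature. OD was read at 570 nm. Inhibition rate was taken relative to solvent-treated cells, and CC50 came from the concentration plot. Experiments were repeated; mean and standard deviation reported.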

[2] = tested on: HSV-1; details: cited from earlier work
[3] = tested on: mouse hepatitis virus (MHV); experiment: microbe, parasite or virus in culture; format: cell-based, murine coronavirus; details: for IC50: read-out: IC50 against MHV
[4] = tested on: DENV-2 New Guinea C strain; experiment: DENV-2 plaque reduction neutralization test; format: cell-based, dengue virus type 2; details: for Selectivity index (DENV-2): CC50/IC50, '>' values with absence of cytotoxicity; for IC50: Dengue virus, DENV2, BHK-21, read-out: IC50 against DENV-2
Summary of the method: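 DENV-2 New Guinea C was propagated in C6/36 cells (L15, 3% FBS, 28 °C). 2-fold dilutions were made: extract fraction 166.67 to 0.08 μg/mL, flavonoids 500.00 to 15.63 μg/mL. Each was preincubated 1 h with 90 PFU, then adsorbed 1 h at 37 °C on BHK-21 monolayers (RPMI-1640, 10% FBS). Plates had 1% carboxymethylcellulose overlay for 6 d, then crystal violet plaque count. Run in duplicate, with mAb 3H5 as positive control. IC50 came from % plaque reduction curves.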

[5] = in vitro; details: mouse
[6] = MTT cell viability and proliferation assay, BHK-21 cells; format: cell-based, baby hamster; details: hamster, BHK-21 cells (monolayers)
Summary of the method: as §1

[7] = tested on: CCL9.1 cells

Compound: C[C@@H]1O[C@@H](OC[C@H]2O[C@@H](Oc3c(-c4ccc(O)c(O)c4)oc4cc(O)cc(O)c4c3=O)[C@H](O)[C@@H](O)[C@@H]2O)[C@H](O)[C@H](O)[C@H]1O [Rutin, quercetin-3-rutinoside]
- Cytotoxicity to BHK cells [1]: without cytotoxicity
- Activity on HSV-1 among flavonoids [2]: no effect at all
- Antiviral activity against MHV [3]: did not exhibit antiviral activity
- IC50 against MHV [3]: NIL
- Anti-DENV-2 activity ([4]; PRNT, 500.00 down to 15.63 μg/mL): no anti-DENV-2 activity was detected

Compound: O=c1c(O)c(-c2ccc(O)c(O)c2)oc2cc(O)cc(O)c12 [Quercetin, quercetin]
- CC50 [5]: 116 µg/mL (≈ 385 µM)
- CC50 at 48 h [6]: 155 µg/mL (≈ 514 µM)
- Activity on HSV-1 among flavonoids [2]: highest activity
- Duration of inhibition of viral infectivity [3]: up to 6 d
- Selectivity index (MHV) [3]: 0.93
- IC50 ([3]; Murine coronavirus, 1 h): 125 µg/mL (≈ 414 µM)
- Selectivity index (DENV-2) [4]: 0.88
- IC50 [4]: 177 µg/mL (≈ 585 µM)
- CC50 ([7]; mouse): 116.52 µg/mL (≈ 386 µM)

Compound: C[C@@H]1O[C@@H](Oc2c(-c3ccc(O)c(O)c3)oc3cc(O)cc(O)c3c2=O)[C@H](O)[C@H](O)[C@H]1O [Quercitrin, quercetin-3-L-rhamnoside]
- Cytotoxicity to BHK cells [1]: did not cause cytotoxicity
- Antiviral activity against MHV [3]: did not exhibit antiviral activity
- IC50 against MHV [3]: NIL
- Selectivity index (DENV-2) [4]: >1.07 ^c
- IC50 [4]: 467 µg/mL (≈ 1040 µM)

Compound: CN(C)CCCSc1ccccc1NC(=O)/C=C/c1ccccc1 [Cinanserin, cinanserin hydrochloride]
- Duration of inhibition of viral infectivity [3]: 2 days
- IC50 against MHV [3]: 62.50 µg/mL
- MHV inhibition [3]: no viral inhibition; also recorded: could not inhibit MHV
- MIC, anti-MHV activity [3]: 62.50 µg/mL and 62.5 µg/mL
- Selectivity index (MHV) [3]: >4.00 ^c and >2.00 ^c
- IC50 ([3]; Murine coronavirus): 31.2 µg/mL
- MIC ([3]; Murine coronavirus, read-out: MIC, anti-MHV activity): 31.2 µg/mL
- Cytotoxicity on CCL9.1 cells [7]: minimal or no cytotoxicity
